Where a SMILES comes first, the peptide text is derived from it. The star is where a group is joined. Cbz = O=C(OCc1ccccc1)*
What follows are compounds tested against Her3 (Homo sapiens, UniProt P21860) (assay: Western blot of Her3 level in PC9 GR4 cells). Details: combination with TX2-121-1 (0.5 μM), 116-9e 1.0 μM, 17-AAG 0.1 μM.
Type: cell-based
Outline: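 Serum-starved PC9 GR4 cells were treated with test compounds, then stimulated for 30 min with 100 ng/ml NRG. Cells were lysed in Tris/NaCl/EDTA/1% NP-40 buffer with phosphatase and protease inhibitors, and protein was normalised by BCA. Lysates were resolved on 4–12% SDS-PAGE and PVDF blots were probed for p-Her3, Her3, p-Akt (Ser473), Akt, p-Erk1/2 (Thr202/Tyr204) and Erk1/2.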

Chain of Her3 (P21860 20-1342): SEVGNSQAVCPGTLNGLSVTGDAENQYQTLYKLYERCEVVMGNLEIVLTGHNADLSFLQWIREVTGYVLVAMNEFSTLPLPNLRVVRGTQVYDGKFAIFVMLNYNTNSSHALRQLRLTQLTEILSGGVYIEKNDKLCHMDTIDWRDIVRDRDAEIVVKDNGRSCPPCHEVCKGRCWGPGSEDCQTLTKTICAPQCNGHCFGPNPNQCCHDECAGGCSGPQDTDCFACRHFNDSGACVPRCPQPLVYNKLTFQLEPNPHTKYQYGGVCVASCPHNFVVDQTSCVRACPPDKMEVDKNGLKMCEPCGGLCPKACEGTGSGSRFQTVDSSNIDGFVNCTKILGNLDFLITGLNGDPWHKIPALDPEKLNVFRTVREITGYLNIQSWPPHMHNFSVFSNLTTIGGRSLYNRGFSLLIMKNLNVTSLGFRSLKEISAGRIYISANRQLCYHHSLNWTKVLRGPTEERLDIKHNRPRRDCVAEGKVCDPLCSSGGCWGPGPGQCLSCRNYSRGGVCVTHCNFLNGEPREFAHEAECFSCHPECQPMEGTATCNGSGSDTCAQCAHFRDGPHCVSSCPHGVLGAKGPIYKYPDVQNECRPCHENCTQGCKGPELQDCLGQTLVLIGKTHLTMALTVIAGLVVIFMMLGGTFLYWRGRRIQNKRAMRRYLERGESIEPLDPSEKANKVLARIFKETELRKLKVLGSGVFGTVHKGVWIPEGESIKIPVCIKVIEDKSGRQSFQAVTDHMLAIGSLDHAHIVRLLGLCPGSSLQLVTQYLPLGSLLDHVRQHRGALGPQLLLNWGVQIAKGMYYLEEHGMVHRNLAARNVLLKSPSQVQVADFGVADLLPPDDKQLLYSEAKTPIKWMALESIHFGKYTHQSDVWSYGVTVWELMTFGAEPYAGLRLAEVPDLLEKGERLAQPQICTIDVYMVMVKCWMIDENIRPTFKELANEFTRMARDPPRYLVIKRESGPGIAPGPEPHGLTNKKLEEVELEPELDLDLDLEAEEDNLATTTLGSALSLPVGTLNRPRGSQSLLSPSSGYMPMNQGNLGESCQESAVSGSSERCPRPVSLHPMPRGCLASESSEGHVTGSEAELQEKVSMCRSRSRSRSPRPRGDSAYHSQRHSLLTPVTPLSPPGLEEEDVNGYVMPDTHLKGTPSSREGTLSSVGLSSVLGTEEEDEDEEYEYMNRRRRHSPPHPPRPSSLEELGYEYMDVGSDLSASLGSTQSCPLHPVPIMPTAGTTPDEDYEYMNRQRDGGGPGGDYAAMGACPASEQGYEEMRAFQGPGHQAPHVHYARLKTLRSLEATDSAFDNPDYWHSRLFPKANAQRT

effect on TX2-121-1 induced Her3 degradation | SMILES
enhanced degradation of Her3 | C=CCNC1=C2C[C@@H](C)C[C@H](OC)[C@H](O)[C@@H](C)/C=C(\C)[C@H](OC(N)=O)[C@@H](OC)/C=C\C=C(/C)C(=O)NC(=CC1=O)C2=O [17-AAG, 17-N-allylamino-17-demethoxygeldanamycin]
enhanced degradation of Her3 | CC1=C(C(=O)OCc2ccccc2)C(c2ccc(-c3ccccc3)cc2)NC(=O)N1CCCCCC(=O)O (stereo not drawn) [116-9e, 4-[1,1′-biphenyl]-4-yl-3,4-dihydro-6-methyl-2-oxo-5-[(phenylmethoxy)carbonyl]-1(2H)-pyrimidinehexanoic acid]
diminished | CC(C)C[C@@H](C=O)NC(=O)[C@H](CC(C)C)NC(=O)[C@H](CC(C)C)NC(=O)OCc1ccccc1 [MG132] (Cbz-Leu-Leu-Leu-aldehyde)

From PMC4232461 (Nature chemical biology, 2014)
